# In the library only some 3.1% were active in any assay of this set; here they are far more common.
# DENV2 CPE rescue = inhibitors of DENV2 cytopathic effect, primary screen, cell-based, plate reader, single concentration | AID 651640, 2012 | CPE inhibition, % at 9.99 µM | 1.7% of 350,000 active | DENV2-infected cells, cytopathic effect rescue; in the data active means CPE inhibition above about 20%, passing the limit was not always enough; inconclusive means no clear call, values can overlap the other calls; tested in BHK-21 cells;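 further: 0% = median of neutral control wells and 100% = median of positive control wells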
# miR-122 sensor = miR-122 Renilla sensor signal increase in Huh7, primary screen, miR-122 inhibitor project, cell-based, single point, plate reader | activation (reporter increase), % at 12.5 µM | 0.3% of 340,000 active | Huh7 miR-122 Renilla luciferase sensor, 48 h; neutral wells = 0, positive control = 100 | AID 602342, 2012;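 active means mean replicate activation score at least 90 and every replicate individually at or above 90; inconclusive means only one of the two criteria met; inactive means neither criterion met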;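 further: higher luciferase means less miR-122 activity so hits act as miR-122 inhibitors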
# E-sel inducer = E-selectin induction in HUVECs, primary screen, imaging, HUVEC, immunofluorescence imaging, single point; P16581; normalized: neutral wells 0, TNF-alpha wells 100; activation, % at 7.58 µM; 0.37% of 260,000 active;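 active means mean E-selectin-positive cell signal at least 10% of the positive control, reached in at least 60% of replicates, without over 20% cell loss; inconclusive means no rule given, readout overlaps actives, possibly toxicity-flagged; inactive means the rest, including those meeting only one limit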
# Target sequence (P16581 whole entry, looked up): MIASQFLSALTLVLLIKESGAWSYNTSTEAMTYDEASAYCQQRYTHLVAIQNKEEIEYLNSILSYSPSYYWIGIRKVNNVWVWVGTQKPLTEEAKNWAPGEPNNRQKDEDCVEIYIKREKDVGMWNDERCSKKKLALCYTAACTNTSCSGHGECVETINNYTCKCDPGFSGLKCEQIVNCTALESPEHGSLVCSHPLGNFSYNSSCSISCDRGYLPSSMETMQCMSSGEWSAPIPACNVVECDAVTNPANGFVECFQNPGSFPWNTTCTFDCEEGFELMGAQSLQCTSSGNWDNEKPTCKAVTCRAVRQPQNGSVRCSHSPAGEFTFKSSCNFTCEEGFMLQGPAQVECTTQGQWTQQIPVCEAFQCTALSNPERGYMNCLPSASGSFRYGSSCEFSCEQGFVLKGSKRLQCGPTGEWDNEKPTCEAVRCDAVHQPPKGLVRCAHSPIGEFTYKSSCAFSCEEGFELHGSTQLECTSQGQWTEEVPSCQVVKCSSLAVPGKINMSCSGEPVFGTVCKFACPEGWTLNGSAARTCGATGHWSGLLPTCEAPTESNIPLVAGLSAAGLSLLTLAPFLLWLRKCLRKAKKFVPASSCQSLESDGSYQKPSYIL
#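 Read-out: % PE-positive cells | Test system: HUVEC | Doses: One compound dose added by pin transfer | Buffer or medium: EGM-2 over gelatin coat | Signal: Immunofluorescence imaging | Benchmarks: TNF-alpha, DMSO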
# Cneo AK release = Cryptococcus neoformans cell lysis inducers, primary screen, AK release luminescence, single concentration; C. neoformans lysis, adenylate kinase release luminescence, 4 h; normalised: neutral wells 0, clomiphene wells 100; 0.2% of 360,000 active; lysis activity, % at 15 µM;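 active means mean lysis activity across replicates of at least 80%, whatever share of replicates individually reach that level; inactive means mean lysis activity below 80%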
#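 Material – log-phase Cryptococcus neoformans yeast cells · Input – 5 × 10^6 yeast cells/mL · Medium – fresh YPD growth medium · Doses – single compound concentration per well · Timing – static 4 h at 37 °C with compound, 1 h detection · Detection – adenylate kinase release luminescence · Read-out – signal increase indicating cell lysis · Control set – Clomiphene as positive lysis control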
# Ecoli rRNA inh = reduced GFP signal of wild-type E. coli, primary screen, bacterial rRNA inhibitor project, GFP/RFP fluorescence, OD600, single point | E. coli WT GFP vs humanized-ribosome RFP mutants, 24 h; stronger effect = lower value; DMSO median 0, no signal -100 | GFP signal change (wild-type ribosome), % (no concentration beside the values) | AID 720706, 2013 | 1.6% of 350,000 active;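 active means significant combined selectivity score with lowered wild-type GFP, culture density cut under 30%, mutant RFP and density less affected; inactive means any of these conditions unmet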
# * = called active by the depositor; u = inconclusive; x = no result shown; ! = a repeat was not active; [ ] = another dose, or the depositor's remark.
SMILES,DENV2 CPE rescue,miR-122 sensor,E-sel inducer,Cneo AK release,Ecoli rRNA inh
C[C@H]1CN([C@@H](C)CO)C(=O)c2cccc(NC(=O)Nc3ccccc3)c2O[C@@H]1CN(C)Cc1ccc(Cl)c(Cl)c1,-10,8[16.7 µM],x,0,-4
CCCNC(=O)N[C@@H]1CC[C@H](CCn2cc(C3CCCC3)nn2)O[C@@H]1CO,-1,x,0,2,0
CC(OC(=O)C1CC(=O)N(Cc2ccco2)C1)C(=O)Nc1cccc(C#N)c1 (stereo not drawn),21*,-2,0,-11,9
C/C=C/c1ccc(C2[C@@H]3CN(C(=O)Nc4ccc5c(c4)OCO5)C[C@H]2N3)cc1 (stereo partly drawn),27*!,x,0,x,4
CC(C)CCC(O)(c1ccccc1)C(CN1CCOCC1)c1ccccc1 (stereo not drawn),30*,x,x,2,-17
CC(C)(C)S(=O)N1Cc2cc(C(=O)N[C@@H]3CCN(Cc4ccccc4)C3)nc(-c3cccc(C#CCC4CCCC4)c3)c2[C@H]1CCO (stereo partly drawn),14,x,x,x,x
CN(C)CCCNC(=O)C[C@@H]1C=C[C@@H](NS(=O)(=O)c2ccc(F)cc2)[C@H](CO)O1,7,x,-3,0,x
CCCNC(=O)N1CCC2(CC1)CN(Cc1ccccn1)[C@@H](CO)c1c2c2ccc(OC)cc2n1C,71*,x,0,x,7
CN1C(C)(C)c2ccccc2OS1(=O)=O,25*,-4,0,0,17
CNC[C@@H]1OCCCC[C@H](C)Oc2ccc(NS(=O)(=O)c3c(C)noc3C)cc2C(=O)N([C@@H](C)CO)C[C@@H]1C,132*,7[16.7 µM],0,13,1
C[C@@H]1CN([C@H](C)CO)C(=O)c2cc(NS(=O)(=O)c3ccc(F)cc3)ccc2O[C@@H](C)CCCCO[C@H]1CN(C)Cc1ccncc1,51*,3[16.7 µM],0,-3,-2
CO[C@@H]1CN(C)C(=O)c2ccc(NC(=O)Nc3ccccc3Cl)cc2OC[C@@H](C)N(Cc2ccccc2C(=O)O)C[C@H]1C,u,x,0,0,-1
Cc1ccc(S(=O)(=O)Nc2ccc3c(c2)C(=O)N([C@H](C)CO)C[C@@H](C)[C@H](CN(C)Cc2ccc(-c4ccccc4)cc2)O3)cc1,2,-8[16.7 µM],157*,-2,0
O=C(Nc1ccc(NC(=O)N2CCN(c3ccccc3O)CC2)cc1)N1CCN(c2ccccc2O)CC1,5,-3,1,0,-20*
COc1ccccc1C(=O)Nc1ccc2c(c1)OC[C@H](C)N(C(C)=O)C[C@H](C)[C@H](OC)CN(C)C2=O,x,x,0,101*,-3
CN(C)c1ccc(C=c2c3ccccc3n3c2c2ccccc2[n+]3C)cc1,-5,x,x,x,x
C[C@@H]1CN([C@H](C)CO)C(=O)c2cc(NC(=O)Nc3ccc(C(F)(F)F)cc3)ccc2O[C@@H]1CN(C)S(=O)(=O)c1ccc(F)cc1,-3,44[16.7 µM],1,2,4
OC[C@@H]1[C@H](c2ccc(-c3cccc(F)c3)cc2)[C@@H]2CN(CCC(F)(F)F)CCCCN12,41*,18[16.7 µM],0,7,-57
CC(C)(C)[S@](=O)N1Cc2cc(C(=O)N3CCCCC3)nc(-c3cccc(C4=CCCC4)c3)c2[C@@H]1CCO,26*,x,1,x,-1
C[C@@H]1CCCCO[C@@H](CN(C)S(C)(=O)=O)[C@@H](C)CN([C@H](C)CO)C(=O)c2cc(NC(=O)Nc3cccc4ccccc34)ccc2O1,u,4[16.7 µM],0,1,1
CCCC(=O)N1CCC2(CC1)CN(C(=O)CC)[C@H](CO)c1c2c2ccc(OC)cc2n1C,-7,x,1,x,0
CCCC#Cc1ccc2c(c1)O[C@@H](CN(C)C(=O)c1cnccn1)[C@H](C)CN([C@H](C)CO)S2(=O)=O,1,35[16.7 µM],0,-3,1
C[C@H]1CN([C@@H](C)CO)C(=O)Cc2cc(NC(=O)Cn3cnnn3)ccc2O[C@@H]1CN(C)Cc1ccc(Oc2ccccc2)cc1,0,0[16.7 µM],-4,1,-11
NC(=O)C1CCN(c2nc(-c3ccccc3-c3ccccc3)cs2)CC1,-7,-5,139*,5,4
C[C@H]1CCCCO[C@H](CN(C)C(=O)CCCN(C)C)[C@@H](C)CN([C@@H](C)CO)C(=O)c2cc(NS(=O)(=O)c3cccs3)ccc2O1,23*,x,0,x,4
SMILES,DENV2 CPE rescue,miR-122 sensor,E-sel inducer,Cneo AK release,Ecoli rRNA inh
Cc1ccc(S(=O)(=O)Nc2ccc3c(c2)C(=O)N([C@@H](C)CO)C[C@H](C)[C@H](CN(C)C(=O)Nc2ccc(F)cc2)OCCCC[C@@H](C)O3)cc1,-1,94*[16.7 µM],x,53,2
C[C@@H]1CCCCO[C@H](CN(C)C(=O)CCC(F)(F)F)[C@H](C)CN([C@H](C)CO)C(=O)c2cc(NS(=O)(=O)c3cn(C)cn3)ccc2O1,1,-6[16.7 µM],0,-1,-2
COc1ccc(NC(=O)Nc2ccc3c(c2)CC(=O)N([C@@H](C)CO)C[C@@H](C)[C@H](CN(C)C(=O)NC(C)C)O3)cc1,5,101*[16.7 µM],0,63,2
COc1ccc(S(=O)(=O)N(C)C[C@@H]2OCCCC[C@H](C)Oc3ccc(NC(=O)NC(C)C)cc3C(=O)N([C@@H](C)CO)C[C@H]2C)cc1,49*,12[16.7 µM],0,1,-2
CNC[C@@H]1Oc2c(cccc2N(C)C)C(=O)N(C)C[C@@H]1C,x,x,x,x,0
COC(=O)c1c(-c2ccccc2)noc1C,4,x,3,x,11
Cc1ccc(S(=O)(=O)N(C)C[C@@H]2OCCCC[C@H](C)Oc3ccc(NS(=O)(=O)c4c(C)noc4C)cc3C(=O)N([C@@H](C)CO)C[C@@H]2C)cc1,81*,-8[16.7 µM],x,-2,2
Cc1ccc(-c2ccc([C@@H]3[C@H](CO)N4CCCCN(C)C[C@@H]34)cc2)cc1,-1,7[16.7 µM],0,0,2
CC1(C)CC[C@]2(C(=O)O)CC[C@]3(C)C(=CC[C@@H]4[C@@]5(C)CC[C@H](O[C@@H]6O[C@H](C(=O)O)[C@@H](O)[C@H](O[C@@H]7OC[C@H](O)[C@H](O)[C@H]7O)[C@H]6O)C(C)(C)[C@@H]5CC[C@]43C)[C@@H]2C1,-2,2,2,-6,8
NC(=NCCc1c[nH]c2ccccc12)NC(=O)c1ccc(F)cc1,0,-2,3,-6,-33*
COCCNC(=O)C1CC2Cn3c(nc4cc5ccccc5cc43)C2N1C (stereo not drawn),12,-7,0,3,1
C=CCNc1cc(F)ccc1S(=O)(=O)NCC=C,-2,96*,0,8,-6
CC(C)NC(=O)Nc1ccc2c(c1)CC(=O)N([C@H](C)CO)C[C@@H](C)[C@@H](CN(C)Cc1ccc(C(=O)O)cc1)O2,68*,-2[16.7 µM],18,-3,1
C[C@@H]1CCCCO[C@H](CN(C)C(=O)Nc2cccc3ccccc23)[C@@H](C)CN([C@@H](C)CO)C(=O)c2cc(NS(=O)(=O)c3ccccc3)ccc2O1,34*,x,x,x,0
COC(=O)CN(n1cnnc1)S(=O)(=O)c1ccc(C)cc1,x,1,x,3,x
